Experimental data published in ChEMBL document CHEMBL3870308, “Repurposing of a drug scaffold: Identification of novel sila analogues of rimonabant as potent antitubercular agents” (Eur J Med Chem, 2016).
Converted amounts (≈) assume the structure as drawn.

Columns and labels:
[1] = Cytotoxicity against mouse RAW cells assessed as reduction in cell viability at =>3 uM measured after 48 hrs by MTT assay; assay type: toxicity; settings: read-out: INH
[2] = Protein binding human plasma at 150 uM measured after 30 mins by equilibrium dialysis method; assay type: ADME, cell-free; settings: read-out: PPB (converted)
Procedure, shortened: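 Plasma spiked with 5 µL of 150 µM compound per 745 µL. Sampled at 0 h, then incubated 30 min at 37 °C. Rapid equilibrium dialysis of plasma against KH2PO4 buffer pH 7.4 for 4 h at 37 °C with shaking. Both chambers matrix-matched and precipitated with methanol containing tolbutamide internal standard. Analysed by LC-MS/MS.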

[3] = Cytotoxicity against human A549 cells measured after 48 hrs by MTT assay; assay type: toxicity, cell-based
Procedure, shortened: (§1)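 Cells from ATCC grown in DMEM with 10% FBS at 37 °C in 5% CO2, harvested by trypsinization and seeded at 7500 cells per well. After 18 h, compound added at final 0.1, 1, 10 and 100 µM in triplicate. Plates incubated 48 h, then MTT for 60 min at 37 °C. Formazan dissolved in DMSO and read at 560 nm. Percent growth taken relative to control wells, with dose-response curves. Repeated three times, mean ± SD.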

[4] = Cytotoxicity against human HepG2 cells measured after 48 hrs by MTT assay; assay type: toxicity, cell-based; procedure, shortened: as §1
[5] = test system: Mycobacterium tuberculosis; test: Antitubercular activity against Mycobacterium tuberculosis H37Rv assessed as growth inhibition by Alamar-Blue assay; assay type: functional
[6] = test system: Mycobacterium tuberculosis; test: Antimycobacterial activity against Mycobacterium tuberculosis by broth microdilution assay; assay type: functional
[7] = Selectivity index, ratio of IC50 for human A549 cells to MIC for Mycobacterium tuberculosis H37Rv; assay type: toxicity, cell-based; settings: read-out: Ratio IC50
[8] = Metabolic stability in human plasma at 50 uM measured after 60 mins by LC-MS/MS analysis; assay type: ADME, cell-free; settings: read-out: Stability
Procedure, shortened: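 Working solution at 50 µM in acetonitrile:water (1:1), from a 10 mM DMSO stock. 2 µL added to 98 µL of plasma and incubated 60 min at 37 °C. Quenched with methanol containing internal standard, centrifuged, and supernatant analysed by LC-MS/MS.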

[9] = Selectivity index, ratio of IC50 for human HepG2 cells to MIC for Mycobacterium tuberculosis H37Rv; assay type: toxicity, cell-based; settings: read-out: Ratio IC50
[10] = Cytotoxicity against human THP1 cells assessed as reduction in cell viability at =>3 uM measured after 48 hrs by MTT assay; assay type: toxicity, cell-based, THP-1; settings: read-out: INH
[11] = Solubility of the compound at pH 2.2 by HPLC method; assay type: physicochemical; settings: buffer
Procedure, shortened: (§2)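 Compound diluted to a 5 mM DMSO working solution from a 10 mM stock. 5 µL added to 495 µL of buffer at the stated pH. Vortexed 5 min and centrifuged. Supernatant quantified by HPLC.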

[12] = Solubility of the compound at pH 7.4 by HPLC method; assay type: physicochemical; settings: buffer; procedure, shortened: as §2
[13] = Solubility of the compound at pH 10.2 by HPLC method; assay type: physicochemical; settings: buffer; procedure, shortened: as §2
[14] = Solubility of the compound at pH 4.5 by HPLC method; assay type: physicochemical; settings: buffer; procedure, shortened: as §2
[15] = Metabolic stability in human liver microsomes at 1 or 50 uM measured after 30 to 60 mins in presence of cofactor by LC-MS/MS analysis; assay type: ADME
Procedure, shortened: (§3)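 Stock 10 mM in DMSO, diluted to a 50 µM working solution in acetonitrile:water (1:1). 2 µL of this added to 98 µL of buffer, microsomes and cofactor. Incubated at 37 °C for 15, 30, 45 and 60 min. Stopped with methanol containing internal standard, vortexed and centrifuged. Supernatant analysed by LC-MS/MS.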

[16] = Metabolic stability in mouse liver microsomes at 1 or 50 uM measured after 30 to 60 mins in presence of cofactor by LC-MS/MS analysis; assay type: ADME; procedure, shortened: as §3
[17] = Solubility of the compound at pH 1.2 by HPLC method; assay type: physicochemical; settings: buffer; procedure, shortened: as §2

Row | Structure (SMILES) | fraction unbound at 0.5 h, 150 µM [2] | IC50 at 48 h [3] | IC50 at 48 h [4] | MIC [5] | selectivity ratio [7] | remaining at 1 h, 50 µM [8] | selectivity ratio [9] | also measured
1 | Cc1c(CN2CCN(C)CC2)cc(-c2ccc(Cl)cc2)n1-c1ccc(Cl)cc1 | 0.0077 | 91.5 µM | 71 µM | 0.7 µg/mL (≈ 1.69 µM) | 57.2 | 100% | 44.4 | cytotoxicity at 48 h [1]: 40 to 60%; MIC [6]: 0.7 to 1.5 µg/mL (≈ 1.69 to 3.62 µM); cytotoxicity at 48 h [10]: 40 to 60%
2 | C[Si]1(C)CCN(NCc2cc(-c3ccc(Cl)cc3)n(-c3ccc(Cl)cc3)n2)CC1 | 0.0069 | 73.2 µM | 86.8 µM | 0.39 µg/mL (≈ 0.875 µM) | 84.2 | 100% | 99.8 | cytotoxicity at 48 h [1]: 40 to 60%; solubility [11]: 43.2 µM (≈ 19.2 µg/mL); solubility [12]: 39.8 µM (≈ 17.7 µg/mL); solubility [13]: 38 µM (≈ 16.9 µg/mL); solubility [14]: 44.3 µM (≈ 19.7 µg/mL); Stability [15]: 93.1%; Stability [16]: 100%; cytotoxicity at 48 h [10]: 40 to 60%; solubility [17]: 43.1 µM (≈ 19.2 µg/mL)
3 | CN(C)CCCNC(=O)c1cc(-c2ccc(Cl)cc2)n(-c2ccc(Cl)cc2)n1 |  |  |  | 25 µg/mL (≈ 59.9 µM) |  |  |  | 
4 | Cc1c(CN2CCN(C)CC2)nn(-c2ccc(Cl)cc2Cl)c1-c1ccc(Cl)cc1 |  | 80.3 µM | 85 µM | 12.5 µg/mL (≈ 27.8 µM) | 2.9 |  | 3.1 | 
5 | Cc1c(CN2CC[Si](C)(C)CC2)nn(-c2ccc(Cl)cc2Cl)c1-c1ccc(Cl)cc1 | 0.0005 | 54.2 µM | 51.9 µM | 1.17 µg/mL (≈ 2.44 µM) | 31.9 | 99.2% | 30.5 | cytotoxicity at 48 h [1]: 40 to 60%; solubility [11]: 40.6 µM (≈ 19.4 µg/mL); solubility [12]: 1.05 µM (≈ 0.503 µg/mL); solubility [13]: 10.9 µM (≈ 5.24 µg/mL); solubility [14]: 34.2 µM (≈ 16.4 µg/mL); Stability [15]: 18.5%; Stability [16]: 9.2%; cytotoxicity at 48 h [10]: 40 to 60%; solubility [17]: 41 µM (≈ 19.6 µg/mL)
6 | Cc1c(C(=O)N2CCNCC2)nn(-c2ccc(Cl)cc2Cl)c1-c1ccc(Cl)cc1 |  |  |  | 25 µg/mL (≈ 55.6 µM) |  |  |  | 
7 | C[Si]1(C)CCN(Cc2nn(-c3ccc(Cl)cc3Cl)c(-c3ccc(Cl)cc3)c2CO)CC1 | 0.0004 | 61.9 µM | 30.4 µM | 6.25 µg/mL (≈ 12.6 µM) | 4.92 | 88.1% | 2.41 | solubility [11]: 42.5 µM (≈ 21 µg/mL); solubility [12]: 5.31 µM (≈ 2.63 µg/mL); solubility [13]: 2.39 µM (≈ 1.18 µg/mL); solubility [14]: 41.6 µM (≈ 20.6 µg/mL); Stability [15]: 2.1%; Stability [16]: 3.7%; solubility [17]: 44 µM (≈ 21.8 µg/mL)
8 | Cc1c(C(=O)NCCCN(C)C)nn(-c2ccc(Cl)cc2Cl)c1-c1ccc(Cl)cc1 |  |  |  | 25 µg/mL (≈ 53.7 µM) |  |  |  | 
9 | Clc1ccc(-c2cc(CN3CCCCC3)nn2-c2ccc(Cl)cc2)cc1 | 0.0011 |  |  | 1.56 µg/mL (≈ 4.04 µM) |  | 91.7% |  | solubility [11]: 44.6 µM (≈ 17.2 µg/mL); solubility [12]: 11.4 µM (≈ 4.4 µg/mL); solubility [13]: 1.49 µM (≈ 0.576 µg/mL); solubility [14]: 43.6 µM (≈ 16.8 µg/mL); Stability [15]: 60.1%; Stability [16]: 26%; solubility [17]: 45 µM (≈ 17.4 µg/mL)
10 | O=C1CCN(Cc2cc(-c3ccc(Cl)cc3)n(-c3ccc(Cl)cc3)n2)CC1 |  |  |  | 25 µg/mL (≈ 62.5 µM) |  |  |  | 
11 | Cc1c(CNCc2ccccc2)nn(-c2ccc(Cl)cc2Cl)c1-c1ccc(Cl)cc1 |  | 55.8 µM | 57.4 µM | 6.25 µg/mL (≈ 13.7 µM) | 4.1 |  | 4.2 | 
12 | O=C(c1cc(-c2ccc(Cl)cc2)n(-c2ccc(Cl)cc2)n1)N1CCNCC1 |  |  |  | 25 µg/mL (≈ 62.3 µM) |  |  |  | 
13 | Cc1c(C(=O)NN2CCN(C)CC2)nn(-c2ccc(Cl)cc2Cl)c1-c1ccc(Cl)cc1 |  |  |  | 25 µg/mL (≈ 52.2 µM) |  |  |  | 
14 | Cc1c(CN(C)C)nn(-c2ccc(Cl)cc2Cl)c1-c1ccc(Cl)cc1 |  | 57.2 µM | 36.3 µM | 6.25 µg/mL (≈ 15.8 µM) | 3.62 |  | 2.3 | 
15 | C[Si]1(C)CCN(Cc2cc(-c3ccc(Cl)cc3)n(-c3ccc(Cl)cc3)n2)CC1 | 0.0007 | 58.9 µM | 21.4 µM | 0.031 µg/mL (≈ 0.072 µM) | 841 | 100% | 306 | cytotoxicity at 48 h [1]: 40 to 60%; solubility [11]: 42.3 µM (≈ 18.2 µg/mL); solubility [12]: 3.72 µM (≈ 1.6 µg/mL); solubility [13]: 1.99 µM (≈ 0.857 µg/mL); solubility [14]: 41.9 µM (≈ 18 µg/mL); Stability [15]: 20.3%; Stability [16]: 6.3%; cytotoxicity at 48 h [10]: 40 to 60%; solubility [17]: 43 µM (≈ 18.5 µg/mL)
16 | CN(C)C(=O)c1cc(-c2ccc(Cl)cc2)n(-c2ccc(Cl)cc2)n1 |  |  |  | 25 µg/mL (≈ 69.4 µM) |  |  |  | 
17 | CN1CCN(Cc2cc(-c3ccc(Cl)cc3)n(-c3ccc(Cl)cc3)n2)CC1 |  |  |  | 25 µg/mL (≈ 62.3 µM) |  |  |  | 
18 | C[Si]1(C)CCN(C(=O)c2cc(-c3ccc(Cl)cc3)n(-c3ccc(Cl)cc3)n2)CC1 | 0.0001 | 68.3 µM | 59 µM | 6.25 µg/mL (≈ 14.1 µM) | 4.85 | 89.7% | 4.18 | solubility [11]: 0.18 µM (≈ 0.08 µg/mL); solubility [12]: 0.05 µM (≈ 0.0222 µg/mL); solubility [13]: 1.28 µM (≈ 0.569 µg/mL); solubility [14]: 0.13 µM (≈ 0.0578 µg/mL); Stability [15]: 2.1%; Stability [16]: 3.9%; solubility [17]: 0.16 µM (≈ 0.0711 µg/mL)
19 | Cc1c(CN2CCNCC2)nn(-c2ccc(Cl)cc2Cl)c1-c1ccc(Cl)cc1 |  |  |  | 25 µg/mL (≈ 57.4 µM) |  |  |  | 
20 | Cc1c(CN2CCCCC2)nn(-c2ccc(Cl)cc2Cl)c1-c1ccc(Cl)cc1 |  | 88.8 µM | > 100 µM | 12.5 µg/mL (≈ 28.7 µM) | 3.1 |  | > 3.5 | 
21 | COc1cccc2c1C(=O)c1c(O)c3c(c(O)c1C2=O)C[C@@](O)(C(=O)CO)C[C@@H]3O[C@H]1C[C@H](N)[C@H](O)[C@H](C)O1 [DOXORUBICIN] |  | 5.32 µM | 5.34 µM |  |  |  |  | 
22 | NNC(=O)c1ccncc1 [ISONIAZID] |  |  |  | 0.3 µg/mL (≈ 2.19 µM) |  |  |  | 
23 | Cc1c(C(=O)NN2CCCCC2)nn(-c2ccc(Cl)cc2Cl)c1-c1ccc(Cl)cc1 [RIMONABANT] |  |  |  | 25 µg/mL (≈ 53.9 µM) |  |  |  | 
